This note sets out measurements from ChEMBL document CHEMBL1157810, “Synthesis and evaluation of nitric oxide-releasing derivatives of farnesylthiosalicylic acid as anti-tumor agents” (Bioorg Med Chem, 2010).

Molecules are shown by their SMILES. pIC50: −log10 of the molar value. Calls of active or inactive are those of the source. The calls are words filed in the database; no cut-off is given here.

The subject of experiment [1] is U-251. Briefly: Cytotoxicity against human U251 cells after 48 hrs by MTT assay. Type of experiment: functional, cell-based. The settings on record: U-251, 48 h. A digest of the protocol:
(§1)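 Cells at 5–10 × 10³/well grown overnight in RPMI-1640, then exposed in triplicate to a concentration series for 48 h. MTT (1 mg/mL) added for the final 4 h, formazan dissolved in DMSO, read at 570 nm against 595 nm reference. Untreated cells served as negative control, 1% Triton-treated cells as positive control. Inhibition calculated relative to negative-control OD. IC50 taken as concentration giving 50% growth inhibition.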

Experiment [2] can be described thus: Cytotoxicity against human U87 cells after 48 hrs by MTT assay. The class given is functional, cell-based, U-87MG ATCC. Particulars: U-87 MG. An outline of the steps: as §1
In experiment [3] the test system is SGC-7901. As to the kind of experiment: Cytotoxicity against human SGC7901 cells after 48 hrs by MTT assay. The class given is functional, cell-based. Particulars: SGC-7901, 48 h. An outline of the steps: as §1
For orientation: Formazan colour is commonly taken as a measure of viable cells.

The test system of experiment [4] is MDA-MB-231. Briefly: Ratio of IC50 for FTA to IC50 for drug for cytotoxicity against human MDA-MB-231 cells after 48 hrs by MTT assay. The class given is functional.
Experiment [5] has as its system MDA-MB-231. Briefly: Ratio of IC50 for sorafenib to IC50 for drug for cytotoxicity against human MDA-MB-231 cells after 48 hrs by MTT assay. The class given is functional.
Experiment [6] concerns MCF7. Briefly: Induction of NO production in human MCF7 cells at 100 uM after 30 to 300 mins by Griess assay. Type of experiment: functional, cell-based. An outline of the steps:
(§2)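 Cells treated with compound at 100 µM. Nitrate/nitrite in cell lysates measured by Griess reaction at 540 nm over 30–300 min and quantified from a sodium nitrate standard curve. Diluent-treated cells gave background. Reported values are means of two experiments at 240 min post-treatment.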
Background: The Griess reaction detects nitrite, a stable product of nitric oxide.

For experiment [7], the system named is MDA-MB-231. As to the kind of experiment: Induction of NO production in human MDA-MB-231 cells at 100 uM after 30 to 300 mins by Griess assay. The class given is functional, cell-based. An outline of the steps:
as §2

Experiment [8] has as its system U-251. Briefly: Induction of NO production in human U251 cells at 100 uM after 30 to 300 mins by Griess assay. The class given is functional, cell-based. An outline of the steps: as §2
Another experiment relates to U-87MG ATCC. Briefly: Induction of NO production in human U87 cells at 100 uM after 30 to 300 mins by Griess assay. Type of experiment: functional, cell-based. An outline of the steps: as §2
Experiment [9] relates to SGC-7901. As to the kind of experiment: Induction of NO production in human SGC7901 cells at 100 uM after 30 to 300 mins by Griess assay. The class given is functional, cell-based. A digest of the protocol:
as §2

For experiment [10], the system named is MCF7. As to the kind of experiment: Cytotoxicity against human MCF7 cells after 48 hrs by MTT assay. The class given is functional, cell-based. The settings on record: MCF7, 48 h. An outline of the steps: as §1
Experiment [11] concerns MDA-MB-231. As to the kind of experiment: Cytotoxicity against human MDA-MB-231 cells after 48 hrs by MTT assay. The settings on record: MDA-MB-231, 48 h. Type of experiment: functional, cell-based. A digest of the protocol: as §1

Usually pIC50 stands for the negative decadic logarithm of the IC50, by convention in mol/L. A higher pIC50 goes with a small IC50. For the molecule `CC(C)=CCC/C(C)=C/CC/C(C)=C/CSc1ccccc1C(=O)N1CCC[C@H]1C(=O)OCC#CCOc1no[n+]([O-])c1S(=O)(=O)c1ccccc1`, the pIC50 is 5.45 with U-251 [1]; 4.87 in experiment [2]; 5.13 with SGC-7901 [3]; 5.26 in the experiment with MCF7 [10]; 5.97 in the experiment on MDA-MB-231 [11]. Moreover, the “Ratio IC50” value in the experiment on MDA-MB-231 [4] was 50; with MDA-MB-231 [5], 4. In addition, the outcome in the experiment on MCF7 [6], in the experiment with MDA-MB-231 [7], in the experiment on U-251 [8], in the experiment with U-87MG ATCC and in the experiment on SGC-7901 [9] was Active.
